NR2E3 ag-1 – activates human photoreceptor nuclear receptor NR2E3; 0.12% of 320,000 active; inhibition of corepressor binding, % at 4.78 µM; GST-NR2E3/biotin-RetCOR TR-FRET, 1536-well; AID 2300;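 active means percent inhibition above the cutoff of mean plus 3 SD of all tested compounds, set per screening campaign, cut at about 20% in these data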
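Material: NR2E3–RetCOR corepressor complex | Quantity: 1.35 nM GST-tagged NR2E3 final | Schedule: 5 h at 4 °C | Replication: Singlicate compound wells | Reagent: RetCOR corepressor, biotinylated, 7 nM | Controls: Biotin wells as high control, 0.6% DMSO wells as low control | Signal: TR-FRET, Eu(K)-anti-GST donor, streptavidin-D2 acceptor, ex 340, em 617/671 nm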
NR2E3 ag-2 – agonists of human NR2E3 nuclear receptor | AID 602229 | 0.35% of 360,000 active | Q9Y5X4 | CHO-S Gal4-NCOR/VP16-NR2E3 two-hybrid, luciferase | inhibition of corepressor binding, % at 3.98 µM;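 active means inhibition above the mean of all tested compounds plus 3 SD, cut at about 70% in these data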;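 further: higher means lower luciferase signal from less NR2E3 corepressor binding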
PG9 Ab binder – binds the HIV-1 gp120 antibody PG9; TR-FRET gp120-PG9 antibody binding; inhibition, % at 6.7 µM; 0.43% of 360,000 active; in the data active means inhibition above about 8.5%
Rev-erbA mod – modulates human Rev-erb alpha binding to DNA; activity, % at 10 µM; Rev-erbα–FITC-DNA binding, fluorescence polarization, 90 min; 0.79% of 370,000 active;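 active means activity above about 14%, limit read from the data; passing the limit was not always enough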
Target sequence (P20393 whole entry, looked up): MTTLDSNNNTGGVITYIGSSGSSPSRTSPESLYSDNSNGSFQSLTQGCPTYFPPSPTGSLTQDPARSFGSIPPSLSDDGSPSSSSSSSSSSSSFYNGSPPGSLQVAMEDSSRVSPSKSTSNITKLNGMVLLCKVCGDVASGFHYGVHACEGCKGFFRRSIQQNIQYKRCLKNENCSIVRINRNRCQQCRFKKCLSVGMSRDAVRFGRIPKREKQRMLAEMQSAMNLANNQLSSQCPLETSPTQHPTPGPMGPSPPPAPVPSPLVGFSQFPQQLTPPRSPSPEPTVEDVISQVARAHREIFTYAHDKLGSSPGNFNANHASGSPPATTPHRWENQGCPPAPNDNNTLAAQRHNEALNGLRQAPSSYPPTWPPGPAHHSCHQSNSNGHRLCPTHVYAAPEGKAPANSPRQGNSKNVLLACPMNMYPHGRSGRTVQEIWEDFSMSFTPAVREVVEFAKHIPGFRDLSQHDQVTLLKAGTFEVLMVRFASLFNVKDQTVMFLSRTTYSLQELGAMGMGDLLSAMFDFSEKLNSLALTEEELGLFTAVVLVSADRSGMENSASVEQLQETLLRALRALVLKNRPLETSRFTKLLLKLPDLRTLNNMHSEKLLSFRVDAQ
NR1D1 mod conf – confirmation of modulators of human Rev-erb alpha DNA binding; shares compounds with Rev-erbA mod; Rev-erb alpha FITC-DNA binding, fluorescence polarization, 90 min; activation, % at 25 µM; 61% of 3,000 active; AID 1259319;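 active means activation at or above a set limit, or at least 3 SD above the negative control mean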
RORg counter – counter-screen for Rev-erb alpha modulators: RORgamma DNA binding; shares compounds with Rev-erbA mod; purified RORgamma protein-FITC-DNA binding, fluorescence polarization; IC50, µM; 8% of 910 active; AID 1259320;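 active means Compounds whose fitted half-maximal concentration for disrupting protein-DNA binding is below 10 micromolar; the record names Rev-erb in its text, so the target is in doubt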
Hits are given with their value; 0 = inactive; - = no result given. Compounds with a hit are over-represented: about 1.5% of the library has one in this group of screens.

SMILES | NR2E3 ag-1 | NR2E3 ag-2 | PG9 Ab binder | Rev-erbA mod | NR1D1 mod conf | others
CC(=O)c1sc(NC(=O)c2ccc(F)cc2)nc1-c1ccccc1 | 0 | 0 | 0 | 0 | -
C=CCN1[C@H](C#N)[C@@H](c2ccc(C#Cc3cccnc3)cc2)[C@H]1CO | - | - | - | 0 | -
Oc1ccc2ccccc2c1C=Nn1c(-c2n[nH]c3c2CCC3)n[nH]c1=S | - | - | - | 0 | -
COC(=O)C1CN(Cc2cn(Cc3ccccc3)nn2)CCS(=O)(=O)N1Cc1ccc(Cl)cc1 (stereo not given) | - | - | - | 0 | -
Cc1ccc(C(=O)CSc2nc3ccccc3c(=O)n2-c2ccccc2)s1 | 0 | 0 | 29 | 49 | 35 | RORg counter=0
CCc1nc2oc3ccc(C)cc3c(=O)c2cc1C(=O)OC | - | 0 | 0 | 30.2 | 27.0
CCCn1c(N)c(C(=O)CSc2nc(C)cs2)c(=O)[nH]c1=O | 0 | 0 | 0 | 0 | -
COC(=O)c1cc2sccc2n1CC(=O)Nc1cc(OC)cc(OC)c1 | 0 | 0 | 0 | 0 | -
CCc1ccc([C@@H]2C[C@H]3CN(Cc4ccccc4OC)C(=O)[C@]34CCCN24)cc1 | 0 | 0 | 0 | 52.7 | 0
COc1ccc(/C=C2\SC(=O)N(CC(=O)Nc3cccnc3)C2=O)cc1OC | 0 | 0 | 0 | 0 | -
COc1ccc(/C(O)=C2/C(=O)C(=O)N(c3ccccn3)C2c2ccc(OC)cc2)cc1 (stereo not given) | - | 0 | 0 | 0 | -
CN1C(=O)c2cc(NC(=O)Nc3ccccc3)ccc2OC[C@H]2O[C@@H](CC(=O)NC3CCC3)CC[C@@H]21 | - | - | - | 49.5 | 29.2 | RORg counter=0
Cc1[nH]n(C(N)=S)c(=O)c1N=Nc1cc(-c2ccc(Br)cc2)[nH]n1 | 0 | 0 | 0 | 14.0 | 0
O=C(Nc1cccnc1Cl)c1cc(-c2ccc(Br)cc2)on1 | 0 | 0 | 0 | 23.4 | 0
Cc1ccc(-n2nnnc2SCC(=O)c2c(N)n(C3CC3)c(=O)[nH]c2=O)cc1C | 0 | 0 | 0 | 21 | 14
O=C(Nc1ccccc1)Nc1ncc([N+](=O)[O-])s1 | - | 0 | 0 | 23 | 0
O=P(O)(O)C(O)(Cc1cnc2ccccn12)P(=O)(O)O | - | - | - | 0 | -
COc1ccccc1CN(C)C(=O)C1CCCN(c2nc3ccccc3o2)C1 (stereo not given) | - | - | - | 0 | -
COCCCN1C(=O)[C@H](CC(=O)NCc2ccc(OC)c(OC)c2)[C@]2(C(=O)OC)CCCCC=C12 | - | - | - | 0 | -
Cc1ccc(CNC(=O)COC(=O)CCOc2ccc(C)cc2)cc1 | 0 | 0 | 0 | 0 | -
COc1ccc(/C=C2/SC(=O)N(CC(=O)Nc3cc(C)on3)C2=O)cc1OC | 0 | 0 | 0 | 49.5 | 26.6
CSc1nc(C)c2c(n1)N(c1ccc(O)cc1)CC2 | 0 | 0 | 0 | 0 | -
O=C(COC(=O)c1sc2cc(F)ccc2c1Cl)Nc1ncc(Cl)cc1Cl | 0 | 0 | 0 | 64 | 37 | RORg counter=0
O=C(Nc1nnc(-c2ccccc2F)s1)C1CCN(S(=O)(=O)c2ccc(Cl)cc2)CC1 | 0 | 0 | 0 | 32.7 | 0
Cc1ccc(OCCC(=O)OCC(=O)NC(=O)NCc2ccccc2)cc1 | 0 | 0 | 0 | 17.5 | 0
SMILES | NR2E3 ag-1 | NR2E3 ag-2 | PG9 Ab binder | Rev-erbA mod | NR1D1 mod conf | others
O=c1oc2ccccc2cc1-c1ccc(O)cc1 | 0 | 0 | 0 | 0 | -
Cc1ccc(C(=O)N2CCN(c3ncccn3)CC2)cc1 | - | 0 | 0 | 0 | -
C[C@H]1CCC[C@]2(O[C@H](CCO)C[C@H](O)[C@H]2O)O1 | 0 | 0 | 0 | 0 | -
CSc1nnc(N2C(=O)C(O)=C(C(=O)c3ccco3)C2c2cccc(Cl)c2)s1 (stereo not given) | 0 | 0 | 0 | 30.6 | 29.3 | RORg counter=0
Cc1ccc(S(=O)(=O)N(C)c2ccc(OCC(=O)Nc3nc4c(ccc5ccccc54)s3)cc2)cc1 | 0 | 0 | 0 | 24.4 | 26.9
COc1ccc(-c2cc(-c3cccs3)c(C#N)c(SCC(=O)NCc3ccccc3)n2)cc1 | 0 | 0 | 0 | 52.1 | 26.1
O=C(CSc1ncnc2c1oc1ccccc12)Nc1nccs1 | 0 | 0 | 0 | 32 | 25
COc1cc(C(=O)Nc2ccc(Oc3ncnc4sc(-c5ccccc5)cc34)cc2)cc(OC)c1OC | 0 | 0 | 0 | 29.5 | 0
Cc1ccc(OCC(=O)Nc2ccc(O)c(-c3nc4ccccc4o3)c2)cc1 | 0 | 0 | 0 | 102.6 | 38.4 | RORg counter=0
O=C1/C(=C\c2c(NCCOCCO)nc3ccccn3c2=O)SC(=S)N1Cc1ccco1 | 0 | 0 | 0 | 33 | 0
CN(C)S(=O)(=O)c1cc(NC(=O)CSc2ncc(C(F)(F)F)cc2Cl)ccc1Cl | 0 | 0 | 0 | 0 | -

Bioassay records: PubChem BioAssay, several laboratories
